From ChEMBL document CHEMBL4665633, “Cereblon versus VHL: Hijacking E3 ligases against each other using PROTACs” (Bioorg Med Chem, 2019)
Activity calls are given as the source filed them. The calls are words filed in the database; no cut-off is given here.

What was measured:
Format in all cases: cell-based
[1] = target: T1, Protein cereblon/von Hippel-Lindau disease tumor suppressor (Homo sapiens, UniProt P40337+Q96SW2); assay: Protac activity at VHL/CRBN in HEK293 cells assessed as induction of CRBN protein degradation after 4 hrs by Western blot analysis
How it was run: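 HEK293 cells seeded at 1 × 10⁶ per well overnight, exposed 4 h to a compound concentration series (0.1% v/v final DMSO), lysed in RIPA, and immunoblotted on equal Bradford-quantified protein. CRBN bands were normalised to β-tubulin and expressed relative to mean DMSO vehicle. DC50 was estimated by fitting band intensity against log[concentration].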
Target sequence in this assay (P40337 whole entry): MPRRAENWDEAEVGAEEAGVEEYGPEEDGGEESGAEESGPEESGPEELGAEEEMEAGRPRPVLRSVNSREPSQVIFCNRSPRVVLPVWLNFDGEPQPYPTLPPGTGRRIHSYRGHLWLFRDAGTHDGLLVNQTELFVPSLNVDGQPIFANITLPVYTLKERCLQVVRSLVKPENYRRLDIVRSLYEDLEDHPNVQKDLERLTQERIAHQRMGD
Target sequence in this assay (Q96SW2 whole entry): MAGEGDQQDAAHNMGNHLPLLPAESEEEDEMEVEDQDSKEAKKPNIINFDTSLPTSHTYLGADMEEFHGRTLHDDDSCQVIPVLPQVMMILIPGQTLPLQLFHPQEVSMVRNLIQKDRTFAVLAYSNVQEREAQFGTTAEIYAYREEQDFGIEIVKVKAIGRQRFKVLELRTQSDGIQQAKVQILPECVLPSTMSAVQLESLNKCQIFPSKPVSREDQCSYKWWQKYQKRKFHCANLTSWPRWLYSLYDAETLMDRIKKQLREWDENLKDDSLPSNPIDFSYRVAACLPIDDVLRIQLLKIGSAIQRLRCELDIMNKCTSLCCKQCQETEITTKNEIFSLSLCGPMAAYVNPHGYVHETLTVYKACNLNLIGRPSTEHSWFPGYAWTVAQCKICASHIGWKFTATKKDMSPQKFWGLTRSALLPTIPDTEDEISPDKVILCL

[2] = target: T1, Protein cereblon/von Hippel-Lindau disease tumor suppressor; assay: Protac activity at VHL/CRBN in HEK293 cells assessed as pVHL19 protein abundance at 1 uM after 1 hr by Western blot analysis relative to DMSO
How it was run: (§1)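 HEK293 cells (DMEM, 10% FBS, penicillin/streptomycin, L-glutamine; 37 °C, 5% CO2; ≤30 passages) seeded at 1 × 10⁶ per well overnight, then treated with compound at 0.1% v/v final DMSO. Cells were lysed in RIPA with protease inhibitors and benzonase, then clarified. Equal Bradford-quantified protein was immunoblotted for CRBN/VHL. Bands were normalised to β-tubulin and expressed as % of mean 0.1% DMSO vehicle.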
Target sequence in this assay (P40337 whole entry, looked up): as the sequence (P40337 whole entry) above
Target sequence in this assay (Q96SW2 whole entry, looked up): as the sequence (Q96SW2 whole entry) above

[3] = target: T1, Protein cereblon/von Hippel-Lindau disease tumor suppressor; assay: Protac activity at VHL/CRBN in HEK293 cells assessed as pVHL19 protein abundance at 1 uM after 12 hrs by Western blot analysis relative to DMSO; how it was run: as §1
Target sequence in this assay (P40337 whole entry, looked up): as the sequence (P40337 whole entry) above
Target sequence in this assay (Q96SW2 whole entry, looked up): as the sequence (Q96SW2 whole entry) above

[4] = target: T1, Protein cereblon/von Hippel-Lindau disease tumor suppressor; assay: Protac activity at VHL/CRBN in HEK293 cells assessed as pVHL30 protein abundance at 1 uM after 1 hr by Western blot analysis relative to DMSO; how it was run: as §1
Target sequence in this assay (P40337 whole entry, looked up): as the sequence (P40337 whole entry) above
Target sequence in this assay (Q96SW2 whole entry, looked up): as the sequence (Q96SW2 whole entry) above

[5] = target: T1, Protein cereblon/von Hippel-Lindau disease tumor suppressor; assay: Protac activity at VHL/CRBN in HEK293 cells assessed as CRBN protein abundance at 1 uM after 1 hr by Western blot analysis relative to DMSO; how it was run: as §1
Target sequence in this assay (P40337 whole entry, looked up): as the sequence (P40337 whole entry) above
Target sequence in this assay (Q96SW2 whole entry, looked up): as the sequence (Q96SW2 whole entry) above

[6] = target: T1, Protein cereblon/von Hippel-Lindau disease tumor suppressor; assay: Protac activity at VHL/CRBN in HEK293 cells assessed as CRBN protein abundance at 1 uM after 4 hrs by Western blot analysis relative to DMSO; how it was run: as §1
Target sequence in this assay (P40337 whole entry, looked up): as the sequence (P40337 whole entry) above
Target sequence in this assay (Q96SW2 whole entry, looked up): as the sequence (Q96SW2 whole entry) above

[7] = target: T1, Protein cereblon/von Hippel-Lindau disease tumor suppressor; assay: Protac activity at VHL/CRBN in HEK293 cells assessed as CRBN protein abundance at 1 uM after 12 hrs by Western blot analysis relative to DMSO; how it was run: as §1
Target sequence in this assay (P40337 whole entry, looked up): as the sequence (P40337 whole entry) above
Target sequence in this assay (Q96SW2 whole entry, looked up): as the sequence (Q96SW2 whole entry) above

[8] = target: T1, Protein cereblon/von Hippel-Lindau disease tumor suppressor; assay: Protac activity at VHL/CRBN in HEK293 cells assessed as pVHL19 protein abundance at 10 nM after 4 hrs by Western blot analysis relative to DMSO; how it was run: as §1
[9] = target: T1, Protein cereblon/von Hippel-Lindau disease tumor suppressor; assay: Protac activity at VHL/CRBN in HEK293 cells assessed as pVHL19 protein abundance at 1000 nM after 4 hrs by Western blot analysis relative to DMSO; how it was run: as §1
[10] = target: T1, Protein cereblon/von Hippel-Lindau disease tumor suppressor; assay: Protac activity at VHL/CRBN in HEK293 cells assessed as pVHL19 protein abundance at 5000 nM after 4 hrs by Western blot analysis relative to DMSO; how it was run: as §1
[11] = target: T1, Protein cereblon/von Hippel-Lindau disease tumor suppressor; assay: Protac activity at VHL/CRBN in HEK293 cells assessed as pVHL19 protein abundance at 10000 nM after 4 hrs by Western blot analysis relative to DMSO; how it was run: as §1
[12] = target: T1, Protein cereblon/von Hippel-Lindau disease tumor suppressor; assay: Protac activity at VHL/CRBN in HEK293 cells assessed as pVHL30 protein abundance at 50 nM after 4 hrs by Western blot analysis relative to DMSO; how it was run: as §1
[13] = target: T1, Protein cereblon/von Hippel-Lindau disease tumor suppressor; assay: Protac activity at VHL/CRBN in HEK293 cells assessed as CRBN protein abundance at 500 nM after 4 hrs by Western blot analysis relative to DMSO; how it was run: as §1
[14] = target: T1, Protein cereblon/von Hippel-Lindau disease tumor suppressor; assay: Protac activity at VHL/CRBN in human HeLa cells assessed as pVHL19 protein abundance at 1 uM after 1 hr by Western blot analysis relative to DMSO
How it was run: (§2)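 HeLa cells seeded overnight, then exposed to 1 µM compound (0.1% v/v DMSO final) over a time course. Cells were DPBS-washed and RIPA-lysed with protease inhibitors and benzonase; equal protein was loaded. Immunoblots for CRBN and VHL isoforms were quantified against β-tubulin and reported relative to the averaged 0.1% DMSO vehicle.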

[15] = target: T1, Protein cereblon/von Hippel-Lindau disease tumor suppressor; assay: Protac activity at VHL/CRBN in human HeLa cells assessed as pVHL19 protein abundance at 1 uM after 12 hrs by Western blot analysis relative to DMSO; how it was run: as §2
[16] = target: T1, Protein cereblon/von Hippel-Lindau disease tumor suppressor; assay: Protac activity at VHL/CRBN in human HeLa cells assessed as pVHL30 protein abundance at 1 uM after 1 hr by Western blot analysis relative to DMSO; how it was run: as §2
[17] = target: T1, Protein cereblon/von Hippel-Lindau disease tumor suppressor; assay: Protac activity at VHL/CRBN in human HeLa cells assessed as pVHL30 protein abundance at 1 uM after 8 hrs by Western blot analysis relative to DMSO; how it was run: as §2
[18] = target: T1, Protein cereblon/von Hippel-Lindau disease tumor suppressor; assay: Protac activity at VHL/CRBN in human HeLa cells assessed as CRBN protein abundance at 1 uM after 2 hrs by Western blot analysis relative to DMSO; how it was run: as §2
[19] = target: T1, Protein cereblon/von Hippel-Lindau disease tumor suppressor; assay: Protac activity at VHL/CRBN in human HeLa cells assessed as pVHL19 protein abundance at 10000 nM after 4 hrs by Western blot analysis relative to DMSO
How it was run: (§3)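 HeLa cells (5 × 10⁵, DMEM + 10% FBS, 37 °C, 5% CO₂, ≤30 passages) seeded overnight, then treated 4 h with compound at single or graded concentrations (0.1% v/v DMSO final). RIPA lysates equalised by Bradford; SDS-PAGE and anti-CRBN/anti-VHL immunoblots; bands normalised to β-tubulin and expressed as % of mean DMSO vehicle. DC₅₀ from fit of band intensity versus log[concentration].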

[20] = target: T1, Protein cereblon/von Hippel-Lindau disease tumor suppressor; assay: Protac activity at VHL/CRBN in human HeLa cells assessed as pVHL30 protein abundance at 5 nM after 4 hrs by Western blot analysis relative to DMSO; how it was run: as §3
[21] = target: T1, Protein cereblon/von Hippel-Lindau disease tumor suppressor; assay: Protac activity at VHL/CRBN in human HeLa cells assessed as pVHL30 protein abundance at 100 nM after 4 hrs by Western blot analysis relative to DMSO; how it was run: as §3
[22] = target: T1, Protein cereblon/von Hippel-Lindau disease tumor suppressor; assay: Protac activity at VHL/CRBN in human HeLa cells assessed as pVHL30 protein abundance at 1000 nM after 4 hrs by Western blot analysis relative to DMSO; how it was run: as §3
[23] = target: T1, Protein cereblon/von Hippel-Lindau disease tumor suppressor; assay: Protac activity at VHL/CRBN in human HeLa cells assessed as CRBN protein abundance at 500 nM after 4 hrs by Western blot analysis relative to DMSO; how it was run: as §3
[24] = target: T1, Protein cereblon/von Hippel-Lindau disease tumor suppressor; assay: Protac activity at VHL/CRBN in human HeLa cells assessed as CRBN protein abundance at 5000 nM after 4 hrs by Western blot analysis relative to DMSO; how it was run: as §3
[25] = target: T1, Protein cereblon/von Hippel-Lindau disease tumor suppressor; assay: Protac activity at VHL/CRBN in human HeLa cells assessed as pVHL19 protein abundance at 1 uM after 4 hrs by Western blot analysis relative to DMSO; how it was run: as §2
[26] = target: T1, Protein cereblon/von Hippel-Lindau disease tumor suppressor; assay: Protac activity at VHL/CRBN in human HeLa cells assessed as pVHL30 protein abundance at 1 uM after 4 hrs by Western blot analysis relative to DMSO; how it was run: as §2
[27] = target: T1, Protein cereblon/von Hippel-Lindau disease tumor suppressor; assay: Protac activity at VHL/CRBN in HEK293 cells assessed as induction of CRBN degradation
[28] = target: T1, Protein cereblon/von Hippel-Lindau disease tumor suppressor; assay: Protac activity at VHL/CRBN in human HeLa cells assessed as reduction in CRBN protein level at 1 uM after 4 hrs by Western blot analysis; how it was run: as §3

## Cc1ncsc1-c1ccc(CNC(=O)[C@@H]2C[C@@H](O)CN2C(=O)[C@@H](NC(=O)COCCCCCOCCOCCCCCOCC(=O)NCCNc2cccc3c2C(=O)N(C2CCC(=O)NC2=O)C3=O)C(C)(C)C)cc1 (stereo partly drawn)
[1]
  DC50: 230 nM
[2]
  Activity: 98%
[3]
  Activity: 102%
[4]
  Activity: 88%
[5]
  Activity: 14%
[6]
  Activity: 6%
[7]
  Activity: 6%
[8]
  Activity: 110%
[9]
  Activity: 119%
[10]
  Activity: 109%
[11]
  Activity: 106%
[12]
  Activity: 133%
[13]
  Activity: 27%
[14]
  Activity: 100%
[15]
  Activity: 93%
[16]
  Activity: 100%
[17]
  Activity: 116%
[18]
  Activity: 27%
[19]
  Activity: 124%
[20]
  Activity: 61%
[21]
  Activity: 101%
[22]
  Activity: 125%
[23]
  Activity: 33%
[24]
  Activity: 49%
[25]
  Activity: 100%
[26]
  Activity: 103%
[27]
  Activity: Active
[28]
  Activity: Active
